Laboratory results reported in ChEMBL document CHEMBL1142491, “Linking bisphosphonates to the free amino groups in fluoroquinolones: preparation of osteotropic prodrugs for the prevention of osteomyelitis” (J Med Chem, 2008).
Converted amounts (≈) assume the structure as drawn. The source made the active and inactive calls. No cut-off for these calls is given here.

What was measured:
[1] = system: Staphylococcus aureus; test: Antibacterial activity against Staphylococcus aureus ATCC 13709 after 24 hrs by microdilution method; assay type: functional; details: ATCC 13709, 24 h
Summary of the method: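 MIC by broth microdilution per CLSI guidelines (M7 A7) against S. aureus ATCC 13709.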

[2] = system: Bone; test: Binding affinity to bone assessed as drug level bound to cattle bone meal powder by fluorescence assay; assay type: tissue-based; design: concentration or dose not given beside the values; details: Bos taurus; Bone element
Summary of the method: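 Compound dissolved in PBS, added at 1 mg/mL final to bone meal powder slurry (10 mg/mL in PBS), 37 °C for 1 h. Spun 13 000 rpm 2 min. Bound amount taken as input minus amount in supernatant, measured by fluorescence. Limit of detection 0.01%.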

[3] = system: Staphylococcus aureus; test: Protective effect against Staphylococcus aureus ATCC 13709-induced bone infection in CD rat at 10 mg/kg, iv administered as single dose 1 hr after bacterial challenge; assay type: functional, organism-based; design: dose 10 mg/kg
Summary of the method: (§1)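 S. aureus ATCC 13709 inoculum from frozen stock. Rats given intratibial 5% sodium morrhuate then about 5 × 10^5 CFU. Single IV bolus in saline, at the stated time relative to infection. Sacrificed 24 h post-infection. Tibiae milled and plated; mean log CFU/g bone ± SD. Detection limit 2 log CFU/g. Dunnett's test vs untreated, P<0.05.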

[4] = Stability in phosphate buffer saline assessed as amount of parent drug released from cattle bone meal powder over 24 hrs; assay type: ADME
Summary of the method: (§2)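 Washed bone powder carrying bound prodrug resuspended in PBS or 50% (v/v in PBS) human or rat serum, 24 h at 37 °C, then centrifuged. Supernatant extracted with 5 volumes methanol (15 min vortex), spun, dried, redissolved in PBS. Released fluoroquinolone quantified by fluorescence. Limit of detection 0.01%.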

[5] = system: Serum; test: Stability in 50% rat serum assessed as amount of parent drug released from cattle bone meal powder over 24 hrs; assay type: ADME, cell-free; summary of the method: as §2
[6] = system: Serum; test: Stability in 50% human serum assessed as amount of parent drug released from cattle bone meal powder over 24 hrs; assay type: ADME, cell-free; summary of the method: as §2
[7] = system: Staphylococcus aureus; test: Protective effect against Staphylococcus aureus ATCC 13709-induced bone infection in CD rat at 20 mg/kg, iv administered as single dose 2 days before bacterial challenge; assay type: functional, organism-based; design: dose 20 mg/kg; summary of the method: as §1
[8] = system: Staphylococcus aureus; test: Protective effect against Staphylococcus aureus ATCC 13709-induced bone infection in CD rat at 24 mg/kg, iv administered as single dose 1 day before bacterial challenge; assay type: functional, organism-based; design: dose 24 mg/kg; summary of the method: as §1
[9] = system: Staphylococcus aureus; test: Protective effect against Staphylococcus aureus ATCC 13709-induced bone infection in CD rat at 42 mg/kg, iv administered as single dose 2 days before bacterial challenge; assay type: functional, organism-based; design: dose 42 mg/kg; summary of the method: as §1
[10] = system: Staphylococcus aureus; test: Protective effect against Staphylococcus aureus ATCC 13709-induced bone infection in CD rat at 20.8 mg/kg, iv administered as single dose 1 day before bacterial challenge; assay type: functional, organism-based; design: dose 20.8 mg/kg; summary of the method: as §1

Q: What does the source list for `COc1c(N2C[C@@H]3CCCN[C@@H]3C2)c(F)cc2c(=O)c(C(=O)O)cn(C3CC3)c12` [MOXIFLOXACIN]?
A: MIC [1]: 0.03 µg/mL (≈ 0.0747 µM); Activity [2]: 0.01%; Activity [3]: Active

Q: With `COc1c(N2CCN(C(=O)CC(C)(C)c3cc(P(=O)(O)CP(=O)(O)O)ccc3OC(=O)C(C)C)C(C)C2)c(F)cc2c(=O)c(C(=O)O)cn(C3CC3)c12` (configuration not stated) as the compound, how does the Activity [4] read?
A: 0.8%

Q: And the Activity [5]?
A: 6.1%

Q: What about the MIC [1] of the same compound?
A: > 4 µg/mL

Q: And the Activity [2]?
A: 76%

Q: And the Activity [6]?
A: 3.6%

Q: With `COc1c(N2CCN(C(=O)OC(C)OC(=O)CCCC(=O)NC(P(=O)(O)O)P(=O)(O)O)C(C)C2)c(F)cc2c(=O)c(C(=O)O)cn(C3CC3)c12` (configuration not stated) as the compound, how does the Activity [4] read?
A: 1.5%

Q: What about the Activity [5] of the same compound?
A: 1.8%

Q: What about the MIC [1] of the same compound?
A: > 4 µg/mL

Q: And the Activity [2]?
A: 94.3%

Q: And the Activity [6]?
A: 2.4%

Q: Which Activity [4] does the source give for `COc1c(N2CCN(C(=O)OC(C)OC(=O)CCCC(P(=O)(O)O)P(=O)(O)O)C(C)C2)c(F)cc2c(=O)c(C(=O)O)cn(C3CC3)c12` (configuration not stated) here?
A: 0.7%

Q: What about the Activity [5] of the same compound?
A: 0.7%

Q: What about the MIC [1] of the same compound?
A: > 4 µg/mL

Q: What about the Activity [2] of the same compound?
A: 88.4%

Q: And the Activity [6]?
A: 0.9%

Q: With `COc1c(N2CCN(C(=O)CC(C)(C)c3cc(P(=O)(O)CP(=O)(O)O)ccc3OC(C)=O)C(C)C2)c(F)cc2c(=O)c(C(=O)O)cn(C3CC3)c12` (configuration not stated) as the compound, how does the Activity [4] read?
A: 5.4%

Q: What about the Activity [5] of the same compound?
A: 6.2%

Q: And the MIC [1]?
A: > 4 µg/mL

Q: What about the Activity [2] of the same compound?
A: 36.6%

Q: And the Activity [6]?
A: 3.7%

Q: With `COc1c(N2CCN(C(=O)CC(P(=O)(O)O)P(=O)(O)O)C(C)C2)c(F)cc2c(=O)c(C(=O)O)cn(C3CC3)c12` (configuration not stated) as the compound, how does the Activity [4] read?
A: 0.01%

Q: What about the Activity [5] of the same compound?
A: 0.01%

Q: And the MIC [1]?
A: > 4 µg/mL

Q: What about the Activity [2] of the same compound?
A: 98.2%

Q: And the Activity [6]?
A: 0.01%

Q: For `COc1c(N2CCNC(C)C2)c(F)cc2c(=O)c(C(=O)O)cn(C3CC3)c12` (configuration not stated) [GATIFLOXACIN], which MIC [1] is on record?
A: 0.06 µg/mL (≈ 0.16 µM)

Q: What about the Activity [2] of the same compound?
A: 0.01%

Q: What about the Activity [7] of the same compound?
A: inactive

Q: What does the source list for `O=C(O)c1cn(C2CC2)c2cc(N3CCN(CC(P(=O)(O)O)P(=O)(O)O)CC3)c(F)cc2c1=O`?
A: Activity [4]: 0.01%; Activity [5]: 0.01%; MIC [1]: > 4 µg/mL; Activity [2]: 99.6%; Activity [6]: 0.01%

Q: For `COc1c(N2CCN(Cc3oc(=O)oc3-c3ccc(P(=O)(O)CP(=O)(O)O)cc3)C(C)C2)c(F)cc2c(=O)c(C(=O)O)cn(C3CC3)c12` (configuration not stated), which Activity [4] is on record?
A: 7.5%

Q: And the Activity [5]?
A: 30%

Q: What about the MIC [1] of the same compound?
A: < 0.12 µg/mL

Q: What about the Activity [2] of the same compound?
A: 63.7%

Q: And the Activity [6]?
A: 22.8%

Q: With `O=C(O)c1cn(C2CC2)c2cc(N3CCNCC3)c(F)cc2c1=O` [CIPROFLOXACIN] as the compound, how does the Activity [2] read?
A: 0.01%

Q: With `COc1c(N2C[C@@H]3CCCN(C(=O)CC(P(=O)(O)O)P(=O)(O)O)[C@@H]3C2)c(F)cc2c(=O)c(C(=O)O)cn(C3CC3)c12` as the compound, how does the Activity [4] read?
A: 0.01%

Q: And the Activity [5]?
A: 0.01%

Q: And the MIC [1]?
A: > 4 µg/mL

Q: What about the Activity [8] of the same compound?
A: inactive

Q: What about the Activity [2] of the same compound?
A: 99.9%

Q: What about the Activity [6] of the same compound?
A: 0.01%

Q: What does the source list for `COc1c(N2C[C@@H]3CCCN(C(=O)OC(C)OC(=O)CCCC(=O)NC(P(=O)(O)O)P(=O)(O)O)[C@@H]3C2)c(F)cc2c(=O)c(C(=O)O)cn(C3CC3)c12` (some centres not stated)?
A: Activity [4]: 1.2%; Activity [5]: 1.4%; MIC [1]: > 4 µg/mL; Activity [2]: 93.9%; Activity [6]: 1.8%

Q: Which Activity [4] does the source give for `COc1c(N2C[C@@H]3CCCN(CC(P(=O)(O)O)P(=O)(O)O)[C@@H]3C2)c(F)cc2c(=O)c(C(=O)O)cn(C3CC3)c12` here?
A: 0.01%

Q: What about the Activity [5] of the same compound?
A: 0.01%

Q: And the MIC [1]?
A: > 4 µg/mL

Q: And the Activity [2]?
A: 92.2%

Q: And the Activity [6]?
A: 0.01%

Q: For `COc1c(N2CCN(C(=O)OCOC(=O)CCC(P(=O)(O)O)P(=O)(O)O)C(C)C2)c(F)cc2c(=O)c(C(=O)O)cn(C3CC3)c12` (configuration not stated), which Activity [4] is on record?
A: 13.4%

Q: What about the Activity [9] of the same compound?
A: Active

Q: What about the Activity [5] of the same compound?
A: 25.4%

Q: What about the MIC [1] of the same compound?
A: 0.5 µg/mL (≈ 0.736 µM)

Q: And the Activity [2]?
A: 86.4%

Q: And the Activity [6]?
A: 21.2%

Q: Which results are given for `COc1c(N2CCN(C(=O)CC(C)(C)c3cc(P(=O)(O)CP(=O)(O)O)ccc3OP(=O)(O)O)C(C)C2)c(F)cc2c(=O)c(C(=O)O)cn(C3CC3)c12` (configuration not stated)?
A: MIC [1]: > 4 µg/mL; Activity [2]: 0.01%

Q: Which Activity [4] does the source give for `COc1c(N2CCN(CCC(=O)c3ccc(OCCCC(P(=O)(O)O)P(=O)(O)O)cc3)C(C)C2)c(F)cc2c(=O)c(C(=O)O)cn(C3CC3)c12` (configuration not stated) here?
A: 2.3%

Q: And the Activity [5]?
A: 4.2%

Q: And the MIC [1]?
A: 0.12 µg/mL (≈ 0.162 µM)

Q: And the Activity [10]?
A: Active

Q: And the Activity [2]?
A: 94.7%

Q: And the Activity [6]?
A: 4.3%
